Results of several laboratories.
Lines come from different studies, so protocols differ.
Target: Phosphatidylinositol 4,5-bisphosphate 3-kinase catalytic subunit delta isoform (PIK3CD, Homo sapiens, UniProt O00329)
Sequence (O00329 1-1044, as in one of the studies): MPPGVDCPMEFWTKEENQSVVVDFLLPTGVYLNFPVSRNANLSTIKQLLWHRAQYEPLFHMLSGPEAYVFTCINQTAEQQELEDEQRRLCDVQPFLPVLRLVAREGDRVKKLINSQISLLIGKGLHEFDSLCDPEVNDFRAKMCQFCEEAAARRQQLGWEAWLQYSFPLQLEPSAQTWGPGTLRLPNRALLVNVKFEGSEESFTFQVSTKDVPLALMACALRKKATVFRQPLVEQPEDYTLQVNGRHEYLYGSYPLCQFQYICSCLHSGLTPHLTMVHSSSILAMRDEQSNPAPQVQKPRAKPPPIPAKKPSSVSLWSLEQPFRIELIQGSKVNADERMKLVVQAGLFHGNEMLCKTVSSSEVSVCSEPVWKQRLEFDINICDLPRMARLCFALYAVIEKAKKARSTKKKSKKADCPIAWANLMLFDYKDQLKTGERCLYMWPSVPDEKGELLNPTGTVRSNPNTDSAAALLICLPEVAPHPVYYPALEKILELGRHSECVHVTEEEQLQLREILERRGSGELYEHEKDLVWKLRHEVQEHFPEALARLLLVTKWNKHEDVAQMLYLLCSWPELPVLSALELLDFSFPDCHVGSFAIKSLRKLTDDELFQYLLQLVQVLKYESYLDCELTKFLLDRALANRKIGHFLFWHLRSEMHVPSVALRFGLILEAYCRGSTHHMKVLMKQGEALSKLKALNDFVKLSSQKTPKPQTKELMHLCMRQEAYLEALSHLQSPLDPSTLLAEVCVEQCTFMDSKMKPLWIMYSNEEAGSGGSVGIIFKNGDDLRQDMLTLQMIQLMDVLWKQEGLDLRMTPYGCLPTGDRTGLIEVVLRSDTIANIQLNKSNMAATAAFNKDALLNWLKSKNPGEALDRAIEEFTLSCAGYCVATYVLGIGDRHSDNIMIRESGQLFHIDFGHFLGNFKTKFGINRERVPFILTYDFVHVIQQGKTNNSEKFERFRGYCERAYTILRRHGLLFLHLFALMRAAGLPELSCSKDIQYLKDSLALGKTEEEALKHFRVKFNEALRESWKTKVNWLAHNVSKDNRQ

Compound | test | setting | quantity | result
Nc1ncnc2occ(-c3ccc(NC(=O)Nc4cc(C(F)(F)F)ccc4F)cc3)c12 | cell-free assay, inhibitor | 20 µM | remaining signal | 69%
O=C(CSc1nc2nccnc2c(=O)n1CCc1ccccc1)Nc1ccccc1 | enzyme activity, inhibitor | 10 µM | inhibition | < 20%
CO[C@@H](C)c1c(Nc2ccc([C@@H](N(C)C(=O)C3CCS(=O)(=O)CC3)C(F)(F)F)cc2)cnc2cc(Cl)nn12 | cell-free assay, competition with immobilised ligand | 1 µM | remaining binding | 87%
CN(CCCC(F)(F)F)c1nccc(-c2cnn3ncccc23)n1 | binding | 1 µM | remaining binding | 100%
CC(C)(O)c1cncc(-c2nc3ccc(F)cc3n2C2CC2)c1 | cell-free assay, competition with immobilised ligand | 1 µM | remaining binding | 100%
Cc1ccc(C(=O)Nc2ccc(CN3CCN(C)CC3)c(C(F)(F)F)c2)cc1C#Cc1cnc2cccnn12 | enzyme activity, inhibitor | 23.5 nM | remaining activity | 83%
CC(C)CCn1c(SCC(=O)Nc2ccccc2C(F)(F)F)nc2nccnc2c1=O | enzyme activity, inhibitor | 10 µM | inhibition | < 20%
Cc1ccc(C(=O)NCc2ccsc2)cc1C#Cc1cn(C(C)C)c2ncnc(N)c12 | enzyme activity, inhibitor | 1 µM | activity vs control | 98%
CS(=O)(=O)Nc1cc(-c2ccc3ncnc(Nc4ccc(F)c(Cl)c4)c3c2)cnc1Cl | enzyme activity, inhibitor, FRET | 10 µM | inhibition | 90 to 100%
